Measurements published in ChEMBL document CHEMBL1149868, “Synthesis and in vitro anti-leishmanial activity of 1-[5-(5-nitrofuran-2-yl)-1,3,4-thiadiazol-2-yl]- and 1-[5-(5-nitrothiophen-2-yl)-1,3,4-thiadiazol-2-yl]-4-aroylpiperazines” (Bioorg Med Chem, 2008).
pIC50: −log10 of the molar value. Calls of active or inactive are those of the source. The calls are words filed in the database; no cut-off is given here.

What was measured:
[1] = Cytotoxicity against mouse macrophages assessed as cell death at 30 uM after 24 hrs by MTT colorimetric assay; type: cell-based; conditions: macrophage
Outline: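 Mouse peritoneal macrophages were seeded at 2×10^5 cells/well and allowed to adhere. Medium was then replaced with compound-containing medium and cells were incubated 24 h at 37 °C in humidified 5% CO2. Controls received medium plus DMSO. Viability was read by MTT. % cell death = (control viability − treated viability)/control viability. Values are means ± SD.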

[2] = system: Leishmania major; assay: Antileishmanial activity against Leishmania major MRHO/IR/75/ER promastigotes by MTT assay; type: functional, organism-based
Outline: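 L. major MRHO/IR/75/ER promastigotes from early log phase, 2×10^6/mL, in phenol red free RPMI 1640 with 10% FBS, 2 mM glutamine, pH ~7.2 and antibiotics. Exposed to serial drug dilutions for 24 h at 25 °C. MTT (0.5 mg/mL) added for 4 h at 37 °C, pellet dissolved in DMSO, A492 read. Two or more independent experiments in triplicate; IC50 by linear regression, means ± SD.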

[3] = Cytotoxicity against mouse macrophages assessed as cell death at 34.44 uM after 24 hrs by MTT colorimetric assay; type: cell-based; conditions: macrophage
[4] = Partition coefficient, log p of the compound; type: physicochemical; conditions: octanol/water
[5] = Cytotoxicity against mouse macrophages assessed as cell death at 28.26 uM after 24 hrs by MTT colorimetric assay; type: cell-based; conditions: macrophage
[6] = Cytotoxicity against mouse macrophages assessed as cell death at 25 uM after 24 hrs by MTT colorimetric assay; type: cell-based; conditions: macrophage
[7] = Cytotoxicity against mouse macrophages assessed as cell death at 26.22 uM after 24 hrs by MTT colorimetric assay; type: cell-based; conditions: macrophage
[8] = Cytotoxicity against mouse macrophages assessed as cell death at >50 uM after 24 hrs by MTT colorimetric assay; type: cell-based; conditions: macrophage
[9] = system: Leishmania major; assay: Antileishmanial activity against Leishmania major amastigotes in mouse macrophages assessed as decrease in infectivity index after 24 hrs; type: functional, organism-based
[10] = system: Leishmania major; assay: Antileishmanial activity against Leishmania major amastigotes assessed as decrease in infectivity in mouse macrophages after 24 hrs; type: functional, organism-based
[11] = system: Leishmania major; assay: Antileishmanial activity against Leishmania major MRHO/IR/75/ER amastigotes by Giemsa staining
[12] = Cytotoxicity against mouse macrophages assessed as cell death at 11.75 uM after 24 hrs by MTT colorimetric assay; type: cell-based; conditions: macrophage
[13] = Cytotoxicity against mouse macrophages assessed as cell death at 19.18 uM after 24 hrs by MTT colorimetric assay; type: cell-based; conditions: macrophage
[14] = Cytotoxicity against mouse macrophages assessed as cell death at 24.11 uM after 24 hrs by MTT colorimetric assay; type: cell-based; conditions: macrophage
[15] = Cytotoxicity against mouse macrophages assessed as cell death at 10.73 uM after 24 hrs by MTT colorimetric assay; type: cell-based; conditions: macrophage
[16] = Cytotoxicity against mouse macrophages assessed as cell death at 24.69 uM after 24 hrs by MTT colorimetric assay; type: cell-based; conditions: macrophage
[17] = Cytotoxicity against mouse macrophages assessed as cell death at 13.11 uM after 24 hrs by MTT colorimetric assay; type: cell-based; conditions: macrophage
[18] = Cytotoxicity against mouse macrophages assessed as cell death at 11.69 uM after 24 hrs by MTT colorimetric assay; type: cell-based; conditions: macrophage
[19] = Cytotoxicity against mouse macrophages assessed as cell death at 13.19 uM after 24 hrs by MTT colorimetric assay; type: cell-based; conditions: macrophage
[20] = Cytotoxicity against mouse macrophages assessed as cell death at 23.78 uM after 24 hrs by MTT colorimetric assay; type: cell-based; conditions: macrophage

Row | logP [4] | Compound | pIC50 [2] | Activity [9] | Activity [10] | Activity [11] | further results
1 | 2.29 | O=C(c1ccccc1Cl)N1CCN(c2nnc(-c3ccc([N+](=O)[O-])s3)s2)CC1 | 4.46 | – | – | – | Activity [3]: 6.1%
2 | 1.95 | O=C(c1ccc(Cl)cc1)N1CCN(c2nnc(-c3ccc([N+](=O)[O-])o3)s2)CC1 | 4.58 | – | – | – | Activity [7]: 9.7%
3 | 1.92 | O=C(c1ccc(Cl)s1)N1CCN(c2nnc(-c3ccc([N+](=O)[O-])o3)s2)CC1 | 4.93 | Active | Active | Active | Activity [12]: 7.6%
4 | 2.29 | O=C(c1ccc(Cl)cc1)N1CCN(c2nnc(-c3ccc([N+](=O)[O-])s3)s2)CC1 | 4.62 | – | – | – | Activity [14]: 7.2%
5 | 2.57 | O=C(c1ccc(Br)s1)N1CCN(c2nnc(-c3ccc([N+](=O)[O-])s3)s2)CC1 | 4.61 | – | – | – | Activity [16]: 9.2%
6 | 2.22 | O=C(c1ccc(Br)s1)N1CCN(c2nnc(-c3ccc([N+](=O)[O-])o3)s2)CC1 | 4.88 | Active | Active | Active | Activity [17]: 7.7%
7 | 2.17 | O=C(c1ccccc1)N1CCN(c2nnc(-c3ccc([N+](=O)[O-])o3)s2)CC1 | 4.93 | Active | Active | Active | Activity [18]: 7.1%

More lines, now with the values behind:

Row | Compound | logP [4] | pIC50 [2] | Activity [9] | Activity [10] | Activity [11] | further results
8 | MEGLUMINE ANTIMONATE | – | – | – | – | – | Activity [1]: 40.4%
9 | O=C(c1cccs1)N1CCN(c2nnc(-c3ccc([N+](=O)[O-])s3)s2)CC1 | 1.13 | 4.55 | – | – | – | Activity [5]: 8.7%
10 | O=C(c1ccccc1)N1CCN(c2nnc(-c3ccc([N+](=O)[O-])s3)s2)CC1 | 2.52 | 4.60 | – | – | – | Activity [6]: 8.9%
11 | O=C(c1cccc(Cl)c1)N1CCN(c2nnc(-c3ccc([N+](=O)[O-])s3)s2)CC1 | 2.29 | < 4.30 | – | – | – | Activity [8]: 5.5%
12 | O=C(c1cccs1)N1CCN(c2nnc(-c3ccc([N+](=O)[O-])o3)s2)CC1 | 0.78 | 4.72 | – | – | – | Activity [13]: 2.4%
13 | O=C(c1ccccc1Cl)N1CCN(c2nnc(-c3ccc([N+](=O)[O-])o3)s2)CC1 | 1.95 | 4.97 | Active | Active | Active | Activity [15]: 8.7%
14 | O=C(c1cccc(Cl)c1)N1CCN(c2nnc(-c3ccc([N+](=O)[O-])o3)s2)CC1 | 1.95 | 4.88 | Active | Active | Active | Activity [19]: 9.7%
15 | O=C(c1ccc(Cl)s1)N1CCN(c2nnc(-c3ccc([N+](=O)[O-])s3)s2)CC1 | 2.27 | 4.62 | – | – | – | Activity [20]: 9.8%
